Laboratory results taken from ChEMBL document CHEMBL3576830, “Exploiting the Polypharmacology of ß-Carbolines to Disrupt O. volvulus Molting” (ACS Med Chem Lett, 2015).
pIC50, pKi: −log10 of the molar value. The source made the active and inactive calls. No cut-off for these calls is given here.

How the values were obtained:
[1] = molecular target: T1, Chitinase (Onchocerca volvulus) (UniProt Q25615); assay: Inhibition of L3 larval stage of Onchocerca volvulus chitinase using 4-methylumbelliferyl-N-N'-N''-beta-chitotrioside as substrate assessed as release of 4-methylumbelliferone at 5 uM measured for 10 mins by fluorescence assay
T1 sequence (whole entry): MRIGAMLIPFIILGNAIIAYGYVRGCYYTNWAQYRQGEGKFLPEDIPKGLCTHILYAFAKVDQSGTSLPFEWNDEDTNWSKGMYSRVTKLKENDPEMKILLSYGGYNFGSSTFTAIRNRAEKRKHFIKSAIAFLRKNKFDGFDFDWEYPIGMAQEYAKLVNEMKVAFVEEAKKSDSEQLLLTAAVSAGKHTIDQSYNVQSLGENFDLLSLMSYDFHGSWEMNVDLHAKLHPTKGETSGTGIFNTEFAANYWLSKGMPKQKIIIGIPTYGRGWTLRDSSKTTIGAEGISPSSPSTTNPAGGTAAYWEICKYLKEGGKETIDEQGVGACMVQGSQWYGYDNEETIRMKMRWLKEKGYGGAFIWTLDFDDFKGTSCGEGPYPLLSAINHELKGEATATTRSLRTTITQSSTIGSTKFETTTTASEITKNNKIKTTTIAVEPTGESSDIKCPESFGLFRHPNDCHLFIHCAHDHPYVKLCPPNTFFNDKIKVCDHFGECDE
Summary of the method: (§1)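 OvCHT1 activity read by fluorescence, inhibitors tested at 10 and 5 μM.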

Chitinase [2] = molecular target: T2, Chitinase (Onchocerca volvulus, UniProt Q25615); assay: Inhibition of L3 larval stage of Onchocerca volvulus chitinase using 4-methylumbelliferyl-N-N'-N''-beta-chitotrioside as substrate assessed as release of 4-methylumbelliferone measured for 10 mins by fluorescence assay
T2 sequence (Q25615 whole entry): T1 sequence (whole entry)

Entamoeba histolytica = assay: Inhibition of Entamoeba histolytica chitinase using 4-methylumbelliferyl-N-N'-N''-beta-chitotrioside as substrate assessed as release of 4-methylumbelliferone at 10 uM measured for 10 mins by fluorescence assay
[3] = molecular target: T3, Endochitinase (Brugia malayi) (UniProt P29030); assay: Inhibition of Brugia malayi chitinase using 4-methylumbelliferyl-N-N'-N''-beta-chitotrioside as substrate assessed as release of 4-methylumbelliferone at 10 uM measured for 10 mins by fluorescence assay
T3 sequence (whole entry): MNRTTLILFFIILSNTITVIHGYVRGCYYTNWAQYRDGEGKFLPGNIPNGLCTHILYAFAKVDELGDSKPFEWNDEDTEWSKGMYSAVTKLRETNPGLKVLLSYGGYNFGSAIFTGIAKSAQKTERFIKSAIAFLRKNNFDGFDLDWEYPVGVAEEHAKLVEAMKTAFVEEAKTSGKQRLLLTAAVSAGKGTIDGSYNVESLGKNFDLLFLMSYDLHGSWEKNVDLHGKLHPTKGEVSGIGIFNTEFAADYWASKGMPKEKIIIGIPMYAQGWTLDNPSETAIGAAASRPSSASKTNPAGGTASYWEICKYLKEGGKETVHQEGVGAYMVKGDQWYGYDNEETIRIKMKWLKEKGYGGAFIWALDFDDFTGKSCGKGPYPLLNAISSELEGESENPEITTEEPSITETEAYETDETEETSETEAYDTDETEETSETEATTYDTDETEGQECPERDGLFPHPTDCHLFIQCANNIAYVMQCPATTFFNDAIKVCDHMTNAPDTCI

HEK-293T [4] = assay: Mitochondrial uncoupling activity in HEK293T/17 cells at 50 uM after 30 mins by TMRE staining-based fluorescence assay; format: functional, cell-based; conditions: Homo sapiens
Summary of the method: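 HEK 293T/17 cells incubated with 50 μM compound, then stained with TMRE to detect mitochondrial membrane depolarization, read in a microplate fluorescence assay. Reported as mean fluorescence intensity ± SD (n = 3). Unstained cells served as negative control and 0.5% DMSO as positive control. CCCP served as reference protonophore.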

Onchocerca volvulus [5] = assay: Antionchocerciasis activity against L3 larval stage of Onchocerca volvulus assessed as inhibition of parasite molting at 10 uM treated for 24 hrs prior to complete medium and PBMC addition measured after 6 days by inverted microscopic analysis; format: functional
Summary of the method: (§2)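 O. volvulus L3 larvae in wells, 2−3 wells per condition with on average 5−10 larvae each, exposed to inhibitor. Molting counted and expressed as percent molting.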

Onchocerca volvulus [6] = assay: Antionchocerciasis activity against L3 larval stage of Onchocerca volvulus assessed as prevention of L3 cuticle shedding at 100 uM treated for 24 hrs prior to complete medium and PBMC addition measured after 6 days by inverted microscopic analysis; format: functional, organism-based
Summary of the method: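 O. volvulus L3 larvae in 2–3 wells, on average 5–10 larvae per well; read-out is percent molting across the wells.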

[7] = molecular target: T1, Chitinase (Onchocerca volvulus); assay: Inhibition of L3 larval stage of Onchocerca volvulus chitinase using 4-methylumbelliferyl-N-N'-N''-beta-chitotrioside as substrate assessed as release of 4-methylumbelliferone at 10 uM measured for 10 mins by fluorescence assay; format: tissue-based; summary of the method: as §1
Onchocerca volvulus [8] = assay: Antionchocerciasis activity against L3 larval stage of Onchocerca volvulus assessed as inhibition of parasite molting at 1 uM treated for 24 hrs prior to complete medium and PBMC addition measured after 6 days by inverted microscopic analysis; format: functional; summary of the method: as §2
Caenorhabditis elegans [9] = assay: Drug uptake in late stage L4 Caenorhabditis elegans at 10 uM after 6 hrs by LC-MS analysis; format: ADME, organism-based; conditions: in vivo
Summary of the method: (§3)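 Late-stage L4 C. elegans incubated 6 h with 10 μM inhibitor (equivalent to 2 nmol/mg worm). Worm homogenates quantified by LC−MS and also searched for metabolites (7-O-dealkylation, aromatic ring and N²-oxidation products). Uptake expressed as nmol/mg worm, mean ± SD, n = 3.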

HEK-293T [10] = assay: Cytotoxicity against HEK293T/17 cells at 5 uM after 0.5 to 24 hrs by MTS assay; format: cell-based; conditions: human
Chitinase [11] = molecular target: T2, Chitinase; assay: Competitive inhibition of L3 larval stage of Onchocerca volvulus chitinase using 4-methylumbelliferyl-N-N'-N''-beta-chitotrioside as substrate assessed as release of 4-methylumbelliferone measured for 10 mins by Dixon plot analysis
Caenorhabditis elegans [12] = assay: Drug metabolism in late stage L4 Caenorhabditis elegans assessed as formation of 7-methoxy-1-methyl-9H-pyrido[3,4-b]indole at 10 uM after 6 hrs by LC-MS analysis; format: ADME, organism-based; conditions: in vivo; summary of the method: as §3
Caenorhabditis elegans [13] = assay: Drug metabolism in late stage L4 Caenorhabditis elegans assessed as formation of 7-O-dealkylated, aromatic ring, and N2-oxidized metabolite at 10 uM after 6 hrs by LC-MS analysis; format: ADME, organism-based; conditions: in vivo; summary of the method: as §3
Caenorhabditis elegans [14] = assay: Drug level in late stage L4 Caenorhabditis elegans treated with 2-(Cyclopropylmethyl)-7-methoxy-1-methyl-9H-pyrido[3,4-b]indol-2-ium bromide at 10 uM after 6 hrs by LC-MS analysis; format: ADME, organism-based; conditions: in vivo
Summary of the method: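 Late-stage L4 C. elegans were exposed to 10 μM compound (equivalent to 2 nmol/mg worm) for 6 h. Worm homogenates were quantified by LC–MS and expressed as nmol/mg worm, mean ± SD, n = 3.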

For `Cc1nccc2c3ccccc3n(CC3CC3)c12`, the inhibition [1] was “inactive”.

In the case of `Cc1nccc2c3ccc(OCc4ccc(Cl)cc4)cc3n(Cc3ccc(Cl)cc3)c12`, the pIC50 (Chitinase [2]) was 5.68, the inhibition (Entamoeba histolytica) was “inactive” and the inhibition [3] was “inactive”. The Activity (HEK-293T [4]) was “inactive”, the inhibition (Onchocerca volvulus [5]) was “inactive” and the Activity (Onchocerca volvulus [6]) was “Active”.

For `Cc1c2[nH]c3ccccc3c2cc[n+]1Cc1ccccc1`, the inhibition [7] was “inactive”.

`O=S(=O)(Nc1ccc(Cl)cc1)c1ccc2[nH]c3cnccc3c2c1` was tested, and the inhibition [7] was “inactive”.

In the case of `Cc1nccc2c1[nH]c1cc(OCc3ccc(Cl)cc3)ccc12`, the inhibition [7] was “inactive”.

With `CCNS(=O)(=O)c1ccc2[nH]c3cnccc3c2c1` the inhibition [7] was “inactive”.

`COc1ccc2c(c1)[nH]c1c(C)[n+](Cc3ccc(Cl)cc3)ccc12.[Br-]` was tested, and the pIC50 (Chitinase [2]) was 5.46, the Activity (HEK-293T [4]) was “Active” and the inhibition (Onchocerca volvulus [5]) was “Active”. The inhibition at 1 µM (Onchocerca volvulus [8]) was 45%, the Drug uptake (Caenorhabditis elegans [9]) was 0.22 nmol/mg and the Activity (HEK-293T [10]) was “Non-toxic”.

For `Cc1[nH]ccc2c1[nH]c1cc(=O)ccc12` [HARMOL], the pIC50 (Chitinase [2]) was 5.15, the inhibition (Entamoeba histolytica) was “inactive” and the inhibition [3] was “inactive”. For the same compound, the Activity (HEK-293T [4]) was “Active” and the inhibition at 10 µM (Onchocerca volvulus [5]) was 61%.

In the case of `N#CC(C#N)=NNc1cccc(Cl)c1`, the Activity (HEK-293T [4]) was “Active”.

`O=S(=O)(NC1CCCC1)c1ccc2[nH]c3cnccc3c2c1` was tested, and the inhibition [7] was “inactive”.

`c1ccc2c(c1)[nH]c1cnccc12` [NORHARMANE] was tested, and the pIC50 (Chitinase [2]) was 5.07, the Activity (HEK-293T [4]) was “inactive” and the inhibition (Onchocerca volvulus [5]) was “inactive”. The Activity (Onchocerca volvulus [6]) was “Active”.

With `Cc1nccc2c3ccccc3n(Cc3ccc(Cl)cc3)c12` the inhibition [7] was “inactive”.

In the case of `Cc1nccc2c1[nH]c1ccccc12` [HARMAN], the pIC50 (Chitinase [2]) was 5.13, the Activity (HEK-293T [4]) was “inactive” and the inhibition (Onchocerca volvulus [5]) was “inactive”. For the same compound, the Activity (Onchocerca volvulus [6]) was “Active”.

For `Cc1c2[nH]c3cc(OCc4ccc(Cl)cc4)ccc3c2cc[n+]1Cc1ccc(Cl)cc1.[Br-]`, the pIC50 (Chitinase [2]) was 5.84, the pKi (Chitinase [11]) was 6.01 and the inhibition (Entamoeba histolytica) was “Active”. For the same compound, the inhibition [3] was “Active”, the Activity (HEK-293T [4]) was “Active” and the inhibition (Onchocerca volvulus [5]) was “Active”. For the same compound, the inhibition at 1 µM (Onchocerca volvulus [8]) was 27% and the Activity (HEK-293T [10]) was “Non-toxic”.

In the case of `Cc1c2[nH]c3ccccc3c2cc[n+]1Cc1ccc(Cl)cc1`, the inhibition [1] was “inactive”.

For `Cc1nccc2c3ccccc3n(C)c12`, the inhibition [7] was “inactive”.

For `Cc1c2[nH]c3ccccc3c2cc[n+]1Cc1ccc(C(F)(F)F)cc1`, the inhibition [7] was “inactive”.

`COc1ccc2c(c1)[nH]c1c(C)[n+](CC3CC3)ccc12.[Br-]` was tested, and the pIC50 (Chitinase [2]) was 5.45, the inhibition (Entamoeba histolytica) was “inactive” and the inhibition [3] was “inactive”. For the same compound, the Activity (HEK-293T [4]) was “Active”, the inhibition (Onchocerca volvulus [5]) was “Active” and the inhibition (Onchocerca volvulus [8]) was “inactive”. For the same compound, the Drug uptake (Caenorhabditis elegans [9]) was 0.033 nmol/mg, the Drug metabolism (Caenorhabditis elegans [12]) was “metabolite_detected” and the Drug metabolism (Caenorhabditis elegans [13]) was “metabolite_notdetected”. For the same compound, the Activity (HEK-293T [10]) was “Non-toxic”.

`Cc1c2[nH]c3ccccc3c2cc[n+]1C` was tested, and the inhibition [7] was “inactive”.

In the case of `Cc1nccc2c1[nH]c1cc(OCC3CC3)ccc12`, the inhibition [7] was “inactive”.

For `COc1ccc2c3ccnc(C)c3n(CC3CC3)c2c1`, the inhibition [7] was “inactive”.

`Cc1ccc(NS(=O)(=O)c2ccc3[nH]c4cnccc4c3c2)cc1` was tested, and the inhibition [7] was “inactive”.

For `O=S(=O)(Nc1ccccc1)c1ccc2[nH]c3cnccc3c2c1`, the inhibition [7] was “inactive”.

In the case of `COc1ccc2c3ccnc(C)c3n(Cc3ccc(Cl)cc3)c2c1`, the inhibition [7] was “inactive”.

With `Cc1nccc2c3ccccc3n(Cc3ccccc3)c12` the inhibition [7] was “inactive”.

For `Cc1c2[nH]c3ccccc3c2cc[n+]1CC1CC1`, the inhibition [1] was “inactive”.

In the case of `COc1ccc2c(c1)[nH]c1c(C)nccc12` [HARMINE], the pIC50 (Chitinase [2]) was 5.15, the pKi (Chitinase [11]) was 5.42 and the inhibition (Entamoeba histolytica) was “inactive”. For the same compound, the inhibition [3] was “inactive”, the Activity (HEK-293T [4]) was “Active” and the inhibition at 10 µM (Onchocerca volvulus [5]) was 57%. For the same compound, the Drug uptake (Caenorhabditis elegans [14]) was 0.052 nmol/mg.
